Results of several laboratories.
Lines come from different studies, so protocols differ.
Target: Serine/threonine-protein kinase TAO3 (TAOK3, Homo sapiens, UniProt Q9H2K8)
Residues used in one study (Q9H2K8 1-898): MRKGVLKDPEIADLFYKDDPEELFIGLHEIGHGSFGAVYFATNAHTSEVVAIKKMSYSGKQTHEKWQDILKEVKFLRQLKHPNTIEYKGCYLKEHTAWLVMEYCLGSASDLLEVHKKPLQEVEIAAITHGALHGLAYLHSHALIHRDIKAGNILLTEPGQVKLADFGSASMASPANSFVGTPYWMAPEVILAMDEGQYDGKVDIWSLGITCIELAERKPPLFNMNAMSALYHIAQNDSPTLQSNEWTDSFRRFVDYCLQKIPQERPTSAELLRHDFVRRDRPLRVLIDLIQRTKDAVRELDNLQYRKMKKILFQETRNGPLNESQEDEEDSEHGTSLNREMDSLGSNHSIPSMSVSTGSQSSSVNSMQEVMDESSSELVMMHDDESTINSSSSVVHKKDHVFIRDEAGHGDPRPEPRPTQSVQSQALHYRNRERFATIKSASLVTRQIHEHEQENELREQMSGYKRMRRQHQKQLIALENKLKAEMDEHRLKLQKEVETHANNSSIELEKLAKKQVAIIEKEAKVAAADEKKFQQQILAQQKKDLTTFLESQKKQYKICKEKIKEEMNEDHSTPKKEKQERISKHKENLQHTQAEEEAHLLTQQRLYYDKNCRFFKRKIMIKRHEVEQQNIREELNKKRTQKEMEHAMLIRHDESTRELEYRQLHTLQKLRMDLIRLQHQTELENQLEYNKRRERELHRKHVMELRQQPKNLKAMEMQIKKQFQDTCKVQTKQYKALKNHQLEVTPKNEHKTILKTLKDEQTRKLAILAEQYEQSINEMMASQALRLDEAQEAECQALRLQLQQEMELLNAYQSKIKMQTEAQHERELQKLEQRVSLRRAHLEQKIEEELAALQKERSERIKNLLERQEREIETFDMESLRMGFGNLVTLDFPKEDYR

N[C@@H]1CCN(c2nccc(-c3cnn4ncccc34)n2)C1
remaining binding (binding; 1 µM): 100%

FC(F)(F)Oc1cccc(-c2cnc3ccc(-c4ccncc4)nn23)c1
remaining binding (binding, competition with immobilised ligand; 5 µM): 72%

O=C(c1ccc(Nc2ncc(Cl)c(-c3cc4ccccc4s3)n2)cc1)N1CCC(N2CCCC2)CC1
remaining binding (binding, competition with immobilised ligand; 1 µM): 68%

O=C(NCC1CCOCC1)c1n[nH]cc1NC(=O)c1c(F)cccc1F
remaining binding (binding, competition with immobilised ligand; 1 µM): 45%

CN(CCCC(F)(F)F)c1nccc(-c2cnn3ncccc23)n1
remaining binding (binding; 1 µM): 61%

Cc1cnc(Nc2ccc(C(=O)N3CCC(N4CCCC4)CC3)cc2)nc1-c1cc2ccccc2s1
remaining binding (binding, competition with immobilised ligand; 1 µM): 77%

C[C@@H]1CCN(c2nccc(-c3cnn4ncccc34)n2)C1
remaining binding (binding; 1 µM): 90%

CN1CCN(c2cnc3c(C4CCN(C(=O)c5ccc(OC(F)(F)F)cc5N)CC4)ncnc3c2)CC1
remaining binding (cell-free assay, competition with immobilised ligand; 1 µM): 100%

COc1ncc2cc3ccccc3nc2c1C#N
remaining binding (cell-free assay, competition with immobilised ligand; 5 µM): 100%

C=CC(=O)N1CCC(C(=O)NCC(=O)N2CCN(c3nc(-c4cnc(N)nc4C(F)F)nc(N4CCOCC4)n3)CC2)CC1
remaining binding (binding, competition with immobilised ligand; 1 µM): 77%

C[C@H](c1ccnc(Nc2nc3ccc(-c4cc(N(C)C)ncn4)cc3[nH]2)c1)N1CCN(C(=O)CC(F)(F)F)CC1
remaining binding (cell-free assay, competition with immobilised ligand; 0.1 µM): 41%

Nc1ncc2c(n1)-c1c([nH]c3ccc(C#CC4CC4)cc13)CCCC2
remaining binding (binding, competition with immobilised ligand; 1 µM): 89%

Cc1cc(NC(=O)c2cccc(S(F)(F)(F)(F)F)c2)cc(-n2ccn3nc(-c4cccnc4)cc23)c1
remaining binding (cell-free assay, competition with immobilised ligand; 1 µM): 100%

COc1cnc(Nc2cccc(S(N)(=O)=O)c2)nc1N1CCN(c2ccccc2)CC1
remaining binding (binding, competition with immobilised ligand; 1 µM): 85%

CCC(=O)N[C@H]1CC[C@@H](C(=O)N(C)c2ccc(-c3nc4ccccc4o3)cc2)C1
remaining binding (cell-free assay, competition with immobilised ligand; 1 µM): 70%

CN(c1nccc(-c2cnn3ncccc23)n1)C1CC1
remaining binding (binding; 1 µM): 54%

O=C1CCc2cc(Nc3cc(OC4CCOCC4)c([N+](=O)[O-])cc3Cl)ccc2N1
remaining binding (cell-free assay, competition with immobilised ligand; 1 µM): 81%

Cc1cnn2ncc(-c3ccnc(N(C)C)n3)c2c1
remaining binding (binding; 1 µM): 91%

C[C@@H]1CN(c2cc(-c3nn(C)c4ccc(OC5(C)CC5)cc34)ncn2)C[C@H](C)O1
remaining binding (binding, competition with immobilised ligand; 1 µM): 35%

CN(C)c1ncc(F)c(-c2cnn3ncccc23)n1
remaining binding (binding; 1 µM): 78%

CNCc1ccccc1-c1csc([C@@H](C)Nc2nc(C)nc3cc(OC)c(OC)cc23)c1
remaining binding (cell-free assay, competition with immobilised ligand; 1 µM): 83%

O=C(c1ccc(Nc2ncc(Cl)c(-c3ccc(Cl)s3)n2)cc1)N1CCC(N2CCCC2)CC1
remaining binding (binding, competition with immobilised ligand; 1 µM): 49%
